Consider twelve molecules from ChEMBL document CHEMBL4014339, “Discovery of 1,4-Benzodiazepine-2,5-dione (BZD) Derivatives as Dual Nucleotide Binding Oligomerization Domain Containing 1/2 (NOD1/NOD2) Antagonists Sensitizing Paclitaxel (PTX) To Suppress Lewis Lung Carcinoma (LLC) Growth in Vivo” (J Med Chem, 2017).

Activity calls are given as the source filed them. The rule behind the calls is not given here.

Series [1] is described as follows: Cytotoxicity against HEK-Blue cells by SRB assay. The format is cell-based. To be noted: human.
In series [2] the target is T1, Nucleotide-binding oligomerization domain-containing protein 1 (Homo sapiens) (UniProt Q9Y239).
T1 sequence (whole entry): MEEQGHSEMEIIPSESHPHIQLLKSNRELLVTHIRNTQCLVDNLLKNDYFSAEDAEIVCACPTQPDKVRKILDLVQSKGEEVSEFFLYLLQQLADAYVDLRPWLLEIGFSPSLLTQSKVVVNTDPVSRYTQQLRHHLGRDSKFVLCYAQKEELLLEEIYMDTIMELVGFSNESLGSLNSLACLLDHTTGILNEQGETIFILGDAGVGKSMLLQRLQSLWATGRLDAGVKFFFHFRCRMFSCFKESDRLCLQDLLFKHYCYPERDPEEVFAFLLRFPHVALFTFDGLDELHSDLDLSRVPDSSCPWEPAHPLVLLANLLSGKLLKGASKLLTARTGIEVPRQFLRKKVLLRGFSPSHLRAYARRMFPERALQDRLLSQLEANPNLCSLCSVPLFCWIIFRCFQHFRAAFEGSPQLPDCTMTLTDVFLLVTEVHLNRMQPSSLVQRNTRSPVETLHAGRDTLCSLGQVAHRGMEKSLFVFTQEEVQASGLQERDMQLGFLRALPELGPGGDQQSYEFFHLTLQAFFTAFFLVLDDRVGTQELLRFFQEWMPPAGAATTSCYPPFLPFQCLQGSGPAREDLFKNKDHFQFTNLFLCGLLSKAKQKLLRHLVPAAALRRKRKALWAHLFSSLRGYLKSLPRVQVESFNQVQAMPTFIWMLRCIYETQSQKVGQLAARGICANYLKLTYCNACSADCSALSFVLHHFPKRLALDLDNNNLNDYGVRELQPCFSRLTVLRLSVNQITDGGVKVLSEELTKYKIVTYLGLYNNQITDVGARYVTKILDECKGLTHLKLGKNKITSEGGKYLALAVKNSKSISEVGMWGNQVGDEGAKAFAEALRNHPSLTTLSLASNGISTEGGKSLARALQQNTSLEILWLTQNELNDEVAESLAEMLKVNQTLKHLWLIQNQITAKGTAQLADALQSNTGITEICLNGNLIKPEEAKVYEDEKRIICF
The experiment in a line: Antagonist activity at human NOD1 expressed in HEK-Blue cells assessed as inhibition of C12-iE-DAP-stimulated cell activation at 10 uM preincubated for 3 hrs followed by C12-iE-DAP addition measured after 20 hrs by SEAP reporter gene assay. It counts as cell-based. In a few lines:
(§1)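 HEK-Blue hNOD1 or hNOD2 cells preincubated with compound 3 h, then stimulated 20 h with C12-iE-DAP 50 ng/mL (NOD1) or MDP 100 ng/mL (NOD2); SEAP in supernatant quantified. Primary screen at 10 μM, hits repeated in triplicate; IC50 from dose-response, mean ± SD (n = 3), only for compounds reaching ≥50% inhibition at the screening concentration.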

For series [3], the target named is T2, Nucleotide-binding oligomerization domain-containing protein 2 (Homo sapiens, UniProt Q9HC29). The experiment in a line: Antagonist activity at human NOD2 expressed in HEK-Blue cells assessed as inhibition of MDP-stimulated cell activation at 10 uM preincubated for 3 hrs followed by MDP addition measured after 20 hrs by SEAP reporter gene assay. The format is cell-based. In a few lines:
as §1
(In general: Reporter assays use an easily measured gene product as a stand-in for the process of interest.)

In series [4] the target is T1, Nucleotide-binding oligomerization domain-containing protein 1 (Homo sapiens). The series is described as follows: Antagonist activity at human NOD1 expressed in HEK-blue cells assessed as inhibition of C12-iE-DAP-stimulated cell activation at 5 uM preincubated for 3 hrs followed by C12-iE-DAP addition measured after 20 hrs by SEAP reporter gene assay. It counts as cell-based.

Series [5] concerns the target T2, Nucleotide-binding oligomerization domain-containing protein 2. The experiment in a line: Antagonist activity at human NOD2 expressed in HEK-Blue cells assessed as inhibition of MDP-stimulated cell activation preincubated for 3 hrs followed by MDP addition measured after 20 hrs by SEAP reporter gene assay. It counts as cell-based. The procedure, abridged: as §1

Series [6] deals with T3, Nucleotide-binding oligomerization domain-containing protein 1 (Homo sapiens, UniProt Q9Y239).
T3 sequence (Q9Y239 whole entry): T1 sequence (whole entry)
The series is described as follows: Antagonist activity at human NOD1 expressed in HEK-blue cells assessed as inhibition of C12-iE-DAP-stimulated cell activation preincubated for 3 hrs followed by C12-iE-DAP addition measured after 20 hrs by SEAP reporter gene assay. It counts as cell-based. The procedure, abridged: as §1

Series [7] addresses T2, Nucleotide-binding oligomerization domain-containing protein 2. The experiment in a line: Antagonist activity at human NOD2 expressed in HEK-Blue cells assessed as inhibition of MDP-stimulated cell activation at 5 uM preincubated for 3 hrs followed by MDP addition measured after 20 hrs by SEAP reporter gene assay. The format is cell-based.
Series [8] concerns the target T1, Nucleotide-binding oligomerization domain-containing protein 1 (Homo sapiens). The series is described as follows: Inhibition of NOD1 in human PBMC-derived macrophages assessed as reduction in C12-iE-DAP-stimulated TNFalpha mRNA expression at 1 uM preincubated for 1 hr followed by C12-iE-DAP stimulation for 90 mins by RT-qPCR analysis. The procedure, abridged: (§2)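 Human CD14+ monocytes from donor PBMC, differentiated 7 days with M-CSF 20 ng/mL to macrophages; 1.0 × 10^6 cells pretreated 1 h with compound (final 0.1% DMSO), then C12-iE-DAP 500 ng/mL or MDP 5 μg/mL for 90 min. IL-6/TNF-α mRNA by qRT-PCR, normalized to GAPDH; stimulated response set to 100%.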
Background: Quantitative PCR measures a nucleic acid by following its amplification.

The target is the same in series [9]. The series is described as follows: Inhibition of NOD1 in human PBMC-derived macrophages assessed as reduction in C12-iE-DAP-stimulated IL6 mRNA expression at 1 uM preincubated for 1 hr followed by C12-iE-DAP stimulation for 90 mins by RT-qPCR analysis. In a few lines:
as §2

Series [10] has as its system Lewis lung carcinoma cell line. The series is described as follows: Antitumor activity against mouse LLC cells implanted in C57BL/6 mouse assessed as tumor weight inhibition at 12 mg/kg, iv administered every 4 days measured 11 days after tumor implantation. It counts as functional, organism-based.

T2 sequence (Q9HC29 whole entry, the tested form may be a part): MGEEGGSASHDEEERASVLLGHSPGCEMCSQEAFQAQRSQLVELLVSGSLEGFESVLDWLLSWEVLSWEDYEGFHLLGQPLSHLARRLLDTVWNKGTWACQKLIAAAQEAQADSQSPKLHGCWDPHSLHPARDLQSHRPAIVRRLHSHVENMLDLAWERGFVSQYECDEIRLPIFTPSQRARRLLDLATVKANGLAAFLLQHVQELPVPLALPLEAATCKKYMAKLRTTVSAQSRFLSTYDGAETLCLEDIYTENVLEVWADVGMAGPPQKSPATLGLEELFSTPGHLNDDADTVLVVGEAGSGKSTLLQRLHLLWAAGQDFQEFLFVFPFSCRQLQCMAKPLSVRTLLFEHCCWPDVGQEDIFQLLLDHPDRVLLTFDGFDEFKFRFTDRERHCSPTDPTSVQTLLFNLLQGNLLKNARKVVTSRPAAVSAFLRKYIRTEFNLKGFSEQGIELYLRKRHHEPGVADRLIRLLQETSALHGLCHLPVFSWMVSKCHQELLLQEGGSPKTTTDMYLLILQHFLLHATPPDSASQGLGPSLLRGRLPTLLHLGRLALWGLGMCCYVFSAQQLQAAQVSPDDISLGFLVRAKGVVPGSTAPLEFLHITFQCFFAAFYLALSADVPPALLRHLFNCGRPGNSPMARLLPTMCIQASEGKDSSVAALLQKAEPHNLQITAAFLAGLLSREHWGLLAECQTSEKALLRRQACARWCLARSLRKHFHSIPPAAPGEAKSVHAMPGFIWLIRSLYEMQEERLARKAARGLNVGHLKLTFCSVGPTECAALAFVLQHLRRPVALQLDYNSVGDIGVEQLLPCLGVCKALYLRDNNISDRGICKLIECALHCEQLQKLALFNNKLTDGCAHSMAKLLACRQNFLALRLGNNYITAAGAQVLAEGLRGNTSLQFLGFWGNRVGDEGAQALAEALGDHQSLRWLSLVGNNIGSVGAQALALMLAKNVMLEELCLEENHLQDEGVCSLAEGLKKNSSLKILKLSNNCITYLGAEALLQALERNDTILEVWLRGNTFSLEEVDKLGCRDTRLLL

As for `CN(C)c1cccc(Oc2cc3c(cc2NC(=O)COCc2ccc(C(F)(F)F)cc2)NC(=O)[C@@H](CCC(=O)N2CCC(F)CC2)NC3=O)c1`, the Activity result in series [1] is given as “Toxic”. The inhibition (commonly the change of the read-out against control, counted positive when it falls) in series [2] is 92.6%; in series [3], 94.7%; in [4], 90.2%; in series [7], 91.7%. The IC50 (as a rule, the concentration at which inhibition is half-maximal) worked out at 420 nM in series [5] and 580 nM in [6].

Turning to `Nc1nc2ccccc2n1S(=O)(=O)c1ccc(Cl)cc1`, the inhibition entry in series [8] and in [9] was “Active” each time.

For `CC(=O)O[C@H]1C(=O)[C@@]2(C)[C@H]([C@H](OC(=O)c3ccccc3)[C@]3(O)C[C@H](OC(=O)[C@H](O)[C@@H](NC(=O)c4ccccc4)c4ccccc4)C(C)=C1C3(C)C)[C@]1(OC(C)=O)CO[C@@H]1C[C@@H]2O`, in series [10], the TGI result was “inactive”.

Turning to `COC(=O)CC[C@H]1NC(=O)c2cc(Oc3cccc(N(C)C)c3)c(NC(=O)COCc3ccccc3)cc2NC1=O`, the Activity result in [1] is reported as “Non-Toxic”. The inhibition is 70.4% in series [2] and 69.1% in [3].

As to `CN(C)c1cccc(Oc2cc3c(cc2NC(=O)COCc2ccc(C(F)(F)F)cc2)NC(=O)[C@@H](CCC(=O)N2CCC(F)(F)CC2)NC3=O)c1`, the Activity entry in series [1] is reported as “Toxic”. The inhibition in [2] is 90.9%; in [3], 94.8%; in series [4] it was 91.2%; in series [7], 92.8%. Also, the IC50 in [5] worked out at 810 nM; in [6], 430 nM.

For the molecule `COC(=O)CC[C@H]1NC(=O)c2cc(Oc3cccc(N(C)C)c3)c(NC(=O)COCc3cccc(Br)c3)cc2NC1=O`, the inhibition in series [2] was 89.6%; in series [3], 86.7%; in series [4] it was 82.9%; in [7], 65.9%. The IC50 in [5] amounted to 2280 nM; in series [6], 1330 nM.

Consider `COC(=O)CC[C@H]1NC(=O)c2cc(Oc3ccc(Cl)c(N(C)C)c3)c(NC(=O)COCc3ccccc3)cc2NC1=O`, for which the inhibition in [2] amounted to 73%; in series [3], 78.1%; in series [4] it was 58.2%; in series [7] it was 59.9%. In addition, the IC50 in series [5] stood at 3550 nM; in [6] it was 2900 nM.

Regarding `CCN(CC)C(=O)CC[C@H]1NC(=O)c2cc(Oc3cccc(N(C)C)c3)c(NC(=O)COCc3ccccc3)cc2NC1=O`, the inhibition in [2] came out at 80.8%; in [3] it was 76.9%; in [4] it was 80.5%; in series [7] it was 60.8%. Moreover, the concentration for half-maximal inhibition (IC50) was found to be 3410 nM in series [5] and 1270 nM in series [6].

Turning to `COC(=O)CC[C@H]1NC(=O)c2cc(Oc3cccc(N(C)C)c3)c(NC(=O)COCc3ccc(Cl)cc3)cc2NC1=O`, the inhibition in [2] is 90.6%; in series [3] it was 90.7%; in series [4] it was 90.7%; in series [7] it was 86.3%. Besides, the IC50 in series [5] is 1240 nM; in [6] it was 610 nM.

Regarding `CN(C)c1cccc(Oc2cc3c(cc2NC(=O)COCc2ccccc2)NC(=O)[C@@H](CCC(=O)N2CCCC2)NC3=O)c1`, the inhibition was determined as 82% in [2], 75.6% in series [3], 73.2% in series [4] and 58.2% in series [7]. Besides, the figures for the half-maximal inhibitory concentration (IC50) in series [5] and in series [6] were 3790 nM and 2370 nM, respectively.

`COC(=O)CC[C@H]1NC(=O)c2cc(Oc3ccc(Cl)c(N(C)C)c3)c(NC(=O)COCc3ccc(Cl)cc3)cc2NC1=O`: the inhibition in series [2] is 55.1%; in series [3], 79%; in series [4] it was 71.8%; in [7] it was 82.2%. The IC50 in series [5] worked out at 1020 nM; in series [6], 1550 nM.

`CN(C)c1cccc(Oc2cc3c(cc2NC(=O)COCc2ccc(Cl)cc2)NC(=O)[C@@H](CCC(=O)N2CCCCC2)NC3=O)c1`: the inhibition was found to be 85.2% in series [2], 96.7% in series [3], 82.9% in series [4] and 91.2% in series [7]. For the same molecule, the IC50 in [5] is 900 nM; in series [6], 1060 nM.
